Screening data (PubChem BioAssay)
This is a sample that favours compounds with a hit; in the whole collection about 3.7% have one here.
hERG protect: compounds protecting human hERG from proarrhythmic drug block; Q12809; CHO-hERG, FluxOR thallium flux, dofetilide IC70 present; activation (rescue from dofetilide block), less the hit threshold, % at 10 µM; 0.51% of 310,000 active; AID 1511;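 active means activation above the mean of controls blocked by dofetilide plus 5 SD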;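 further: thallium influx through hERG after potassium depolarization seen as dye fluorescence rise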
KCNK9 block: blocks the human KCNK9 two-pore domain potassium channel; B-score at 10 µM; 1.2% of 310,000 active; HEK293 KCNK9, FluxOR thallium flux fluorescence; hits give low values; Q9NPC2;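 active means ratio B-score over 3 SD below the library mean, with starting fluorescence within 5 SD of its mean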;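 further: negative B-score means less thallium flux so channel inhibition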
Kir21 block: inhibitors of mouse Kir2.1 inward-rectifier potassium channel. P35561. HEK293-Kir2.1, FluxOR thallium flux fluorescence; hits give low values. B-score at 10 µM. 0.85% of 310,000 active. AID 1672;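 active means fluorescence ratio B-score at or below minus 3 SD of library scores, with starting-brightness B-score within 2 SD, cut at about -4.2 in these data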;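 further: channel flux triggered by added potassium and thallium sulfate stimulus; B-score of peak minus minimum fluorescence over baseline after thallium stimulus; more negative B-score means stronger Kir2.1 block with less thallium influx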
KCNQ1 block: blocks the human KCNQ1 potassium channel; P51787; CHO-K1 KCNQ1, FluxOR thallium flux fluorescence; hits give high values; B-score at 10 µM; 1.3% of 310,000 active; AID 2642;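 active means compounds whose thallium flux B-score, printed positive for inhibition, exceeds three library SD while starting fluorescence stays within three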;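 further: channel opened by potassium depolarization with thallium stimulus after 20 min compound exposure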
KCNK3 inh: human KCNK3 channel inhibition, primary screen. CHO-KCNK3 thallium flux, FluxOR fluorescence; hits give low values. 0.84% of 340,000 active. B-score at 10 µM. O14649;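 active means B-score under library mean minus 4 SD, starting fluorescence ratio at most library mean plus 5 SD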;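 further: more negative B-score means stronger inhibition of thallium flux through KCNK3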
KCNQ1 pot: human KCNQ1 channel potentiation or activation | P51787 | CHO-K1 KCNQ1, thallium flux FluxOR fluorescence; hits give high values | B-score at 10 µM | 0.35% of 310,000 active | AID 2648;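 active means fluorescence ratio B-score, a plate-corrected score, at least three library SD, with initial intensity B-score within 5 SD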
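assay system = CHO-K1 cells stably expressing KCNQ1 | medium = assay buffer, equal DMSO in all wells | timing = 37 °C overnight plating, 90-min dark dye load, 20-min compound pretreatment | measured by = kinetic FluxOR thallium fluorescence, 10-s 1-Hz baseline, 110-s post-stimulus read | measure = fluorescence change relative to baseline, converted to B score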
Of the large screens only hits and unclear results are named; the others gave an inactive call.

CCN(C(=O)c1cnc(NC(C)C)cc1C(F)(F)F)c1ccc(Cl)cc1Cl	none
COc1ccc(C(=O)NC(=S)N(C)C2CCCCC2)cc1	none
Cc1ccc(S(=O)(=O)N2CCN(C(=O)CN3C(=O)NC(C)(c4ccc5ccccc5c4)C3=O)CC2)cc1 (stereo unspecified)	none (no result: hERG protect, KCNK9 block, Kir21 block, KCNQ1 block, KCNQ1 pot)
C#CCNC(=O)C1=C[C@H](c2ccc(Br)cc2)C[C@H](OCc2ccc(CO)cc2)O1	Kir21 block -4.75
CC(=O)Oc1ccc(C23CC4CC(CC(C4)C2)C3)cc1C(=O)O	none (no result: KCNK3 inh)
CN(Cc1ccccc1)C(=S)NC(=O)c1cccs1	KCNQ1 pot 39
O=C1OC(c2ccccc2)=C/C1=C/N1CCCCC1	none
CCc1nc(SCC(=O)N2c3ccccc3CC2C)c2c(C)c(C)sc2n1 (stereo unspecified)	KCNQ1 block 6
O=C(OCc1cc(Cl)cc2c1OCOC2)c1cccnc1Cl	none (no result: hERG protect, KCNK9 block, Kir21 block, KCNQ1 block, KCNQ1 pot)
CCN(CC)CCCNC(=O)c1cn(-c2cccc(OC)c2)c(=O)c2ccccc12	hERG protect 5.0
Nc1nn(-c2ccccc2)c(N)c1N=Nc1ccccc1F	none
C/C(=N\N=C(c1ccccc1)c1ccccc1)c1cccs1	KCNQ1 block 6
CCOC(=O)c1ccn(CSc2c(F)c(F)cc(F)c2F)n1	none (no result: hERG protect, KCNK9 block, Kir21 block, KCNQ1 block, KCNQ1 pot)
O=C(CCC(=O)c1ccc(Cl)cc1)OCC(=O)c1ccccc1	hERG protect 8.9
Cc1ccc(N(CC(=O)NC2CCCCC2)C(=O)CNC(=O)c2ccco2)cc1C	none
COC(=O)c1ccc(C2C(C#N)=C(N)Oc3cc(N)ccc32)cc1 (stereo unspecified)	none
O=C(NCC(c1cccs1)N1CCOCC1)c1ccccc1NS(=O)(=O)c1cccc([N+](=O)[O-])c1 (stereo unspecified)	none
COc1cc(CCC(=O)OCC(=O)Nc2ccc(F)cc2F)cc(OC)c1OC	none
CCc1ccc(-c2nc(SCC(=O)N3CCOCC3)n[nH]2)cc1	hERG protect 10
CCc1nnc(NC(=O)CSc2nc(-c3ccccc3)cc(-c3ccc(OC)cc3)c2C#N)s1	hERG protect 6.4
CSC1=NC(C(Cl)(Cl)Cl)N=C(c2ccccc2)N1 (stereo unspecified)	hERG protect 8.6
CC1CC(C)CN(S(=O)(=O)c2cccc3cccnc23)C1 (stereo unspecified)	Kir21 block -5.22
CCOC(=O)CSc1nc2c(sc3ccccc32)c(=O)n1CCCN1CCOCC1	hERG protect 4.9
N#Cc1c(N2CCCC2)nc(N)c2c(N)nc(N3CCCC3)cc12	none
COc1ccc(C2=NN(C(=O)CN3CCCCC3)C(c3ccc(C)cc3)C2)cc1 (stereo unspecified)	KCNQ1 block 6
Cc1ccc(NS(=O)(=O)c2cccc(C(=O)NCC3CCCO3)c2)cc1 (stereo unspecified)	none
Cc1ccc(-c2nnc(CSc3nnc(COc4ccccc4)n3-c3ccc(C)cc3)o2)cc1	KCNQ1 block 6
COc1ccccc1Cn1c(/C=C/c2ccccc2)nc2ccccc21	KCNK9 block -7
COc1ccccc1/C=C/C=C1\Oc2c(ccc(O)c2CN(C)C)C1=O	KCNQ1 block 10
CC(=O)N1CCN(S(=O)(=O)c2cccc(C(=O)NNC(=O)COc3ccc(F)cc3)c2)CC1	none (no result: hERG protect, KCNK9 block, Kir21 block, KCNQ1 block, KCNQ1 pot)
COc1ccc(OCc2cc(C(=O)N(C)CC3CCCCO3)no2)c(Cl)c1 (stereo unspecified)	none
Cc1ccc(C(=O)O/N=C/c2c(Cl)n(C)c3ccccc23)cc1	none
Cc1cc(N(C)C)ccc1[N+](=O)[O-]	hERG protect 4.7
Cc1nccn1CCN(C)Cc1cn(Cc2ccccc2)nc1-c1ccc2c(c1)OCO2	Kir21 block -5.48
CCn1c(CSCc2ccc(C)cc2)nnc1SCC(=O)NCc1ccccc1	Kir21 block -6.01
CC(C)c1nc2sc3ccccc3c(=O)c2c(=O)n1Cc1ccccc1	KCNQ1 block 6
C/C(=N\NC(=S)NCc1ccccc1)c1ccccc1	none
Cc1ccc(S(=O)(=O)N2CCC(C(=O)OCC(=O)N(C)C3CCS(=O)(=O)C3)CC2)cc1C (stereo unspecified)	none
CCSc1ccc([C@@H]2[C@@H]3C(=O)N(CC)C(=O)[C@@H]3[C@]3(C(=O)OC)CCCN23)cc1	none
